ChEMBL document CHEMBL1126069, “Synthesis of high affinity fluorine-substituted ligands for the androgen receptor. Potential agents for imaging prostatic cancer by positron emission tomography” (J Med Chem, 1992)

Target: T1, Progesterone receptor (Rattus norvegicus) (UniProt Q63449)
T1 sequence (whole entry): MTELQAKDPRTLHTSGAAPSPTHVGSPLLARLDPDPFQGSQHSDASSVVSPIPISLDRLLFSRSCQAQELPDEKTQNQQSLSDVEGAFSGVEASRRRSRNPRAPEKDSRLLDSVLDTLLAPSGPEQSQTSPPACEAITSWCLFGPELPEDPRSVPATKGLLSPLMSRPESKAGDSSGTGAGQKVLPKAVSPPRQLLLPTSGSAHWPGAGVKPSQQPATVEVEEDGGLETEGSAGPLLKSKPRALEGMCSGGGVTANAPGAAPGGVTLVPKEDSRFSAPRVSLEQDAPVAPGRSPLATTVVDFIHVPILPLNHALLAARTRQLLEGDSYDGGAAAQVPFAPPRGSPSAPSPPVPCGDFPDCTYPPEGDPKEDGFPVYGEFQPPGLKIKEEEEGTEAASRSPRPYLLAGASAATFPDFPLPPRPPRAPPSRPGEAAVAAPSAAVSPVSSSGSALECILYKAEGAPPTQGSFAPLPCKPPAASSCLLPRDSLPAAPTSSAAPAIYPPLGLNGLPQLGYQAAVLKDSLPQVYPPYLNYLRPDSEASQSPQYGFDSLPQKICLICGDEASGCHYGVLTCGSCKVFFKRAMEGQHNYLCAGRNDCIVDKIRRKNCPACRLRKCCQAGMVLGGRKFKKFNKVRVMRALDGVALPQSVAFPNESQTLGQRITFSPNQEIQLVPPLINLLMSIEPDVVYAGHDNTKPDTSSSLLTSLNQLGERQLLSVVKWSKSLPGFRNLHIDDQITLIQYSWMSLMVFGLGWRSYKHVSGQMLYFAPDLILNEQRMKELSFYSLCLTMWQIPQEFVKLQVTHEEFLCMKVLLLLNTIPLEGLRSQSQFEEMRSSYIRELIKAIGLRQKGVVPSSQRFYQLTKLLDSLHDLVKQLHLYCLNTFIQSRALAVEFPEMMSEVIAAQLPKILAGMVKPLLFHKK
Test: Displacement of [3H]R5020 from rat progesterone receptor(PgR)
Summary of the method: (§1)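 Competitive radiometric binding assay giving relative binding affinities. The reference standards were R5020 for rat PgR, aldosterone for rat MR and estradiol for human SBP.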

**Q.** Which relative binding affinity (RBA) does the source give for `C[C@@H]1CC2=CC(=O)CC[C@@H]2C2CC[C@@]3(C)C(C[C@@H](F)[C@]3(C)O)C21` (stereo partly drawn) here?
**A.** The relative binding affinity (RBA) was 14.4.

**Q.** For `C[C@]12CC[C@H]3[C@@H](CCC4CC(=O)CC[C@@]43C)[C@@H]1C[C@@H](F)[C@@H]2O` (stereo partly drawn), which relative binding affinity (RBA) is on record?
**A.** Its relative binding affinity (RBA) is 0.07.

**Q.** For `C[C@@H]1CC2=CC(=O)CC[C@@H]2C2CC[C@@]3(C)C(C[C@H](F)[C@]3(C)O)C21` (stereo partly drawn), which relative binding affinity (RBA) is on record?
**A.** The relative binding affinity (RBA) was 3.

**Q.** With `C[C@@H]1CC2=CC(=O)CC[C@@H]2C2CC[C@@]3(C)C(CC[C@]3(C)O)C21` (stereo partly drawn) as the compound, how does the relative binding affinity (RBA) read?
**A.** Its relative binding affinity (RBA) is 20.4.

**Q.** Which relative binding affinity (RBA) does the source give for `C[C@]12CC[C@H]3[C@@H](CCC4CC(=O)CC[C@@]43C)[C@@H]1C[C@H](F)[C@@H]2O` (stereo partly drawn) here?
**A.** The relative binding affinity (RBA) was 0.12.

**Q.** For `C[C@]12CC[C@H]3[C@@H](CCC4=CC(=O)CC[C@@]43C)[C@@H]1CC[C@@H]2O`, which relative binding affinity (RBA) is on record?
**A.** Its relative binding affinity (RBA) is 0.09.

Species: Rattus norvegicus
Test: Relative affinity for rat androgen receptor(AR) and progesterone receptor(PgR)
Summary of the method: (§2)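 Each ratio is AR relative binding affinity divided by the RBA for PgR, MR or SBP. The AR source was ventral prostate cytosol from mature male Holtzman rats orchidectomized 24 h before. Cytosol was preincubated with triamcinolone acetonide to block PgR and corticosteroid receptors. [3H]R1881 served as tracer, incubated 18 h at 0 °C. Free ligand was removed with dextran-coated charcoal, 15 min at 0 °C. AR RBA is on a percent scale versus R1881.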

**Q.** For `C[C@@H]1CC2=CC(=O)CC[C@@H]2C2CC[C@@]3(C)C(C[C@@H](F)[C@]3(C)O)C21` (stereo partly drawn), which RBA ratio is on record?
**A.** Its RBA ratio is 2.6.

**Q.** For `C[C@]12CC[C@H]3[C@@H](CCC4CC(=O)CC[C@@]43C)[C@@H]1C[C@@H](F)[C@@H]2O` (stereo partly drawn), which RBA ratio is on record?
**A.** The RBA ratio was 56.1.

**Q.** With `C[C@@H]1CC2=CC(=O)CC[C@@H]2C2CC[C@@]3(C)C(C[C@H](F)[C@]3(C)O)C21` (stereo partly drawn) as the compound, how does the RBA ratio read?
**A.** Its RBA ratio is 10.3.

**Q.** Which RBA ratio does the source give for `C[C@@H]1CC2=CC(=O)CC[C@@H]2C2CC[C@@]3(C)C(CC[C@]3(C)O)C21` (stereo partly drawn) here?
**A.** The RBA ratio was 5.8.

**Q.** With `C[C@]12CC[C@H]3[C@@H](CCC4CC(=O)CC[C@@]43C)[C@@H]1C[C@H](F)[C@@H]2O` (stereo partly drawn) as the compound, how does the RBA ratio read?
**A.** Its RBA ratio is 356.

Target: T2, Mineralocorticoid receptor (Rattus norvegicus) (UniProt P22199)
T2 sequence (whole entry): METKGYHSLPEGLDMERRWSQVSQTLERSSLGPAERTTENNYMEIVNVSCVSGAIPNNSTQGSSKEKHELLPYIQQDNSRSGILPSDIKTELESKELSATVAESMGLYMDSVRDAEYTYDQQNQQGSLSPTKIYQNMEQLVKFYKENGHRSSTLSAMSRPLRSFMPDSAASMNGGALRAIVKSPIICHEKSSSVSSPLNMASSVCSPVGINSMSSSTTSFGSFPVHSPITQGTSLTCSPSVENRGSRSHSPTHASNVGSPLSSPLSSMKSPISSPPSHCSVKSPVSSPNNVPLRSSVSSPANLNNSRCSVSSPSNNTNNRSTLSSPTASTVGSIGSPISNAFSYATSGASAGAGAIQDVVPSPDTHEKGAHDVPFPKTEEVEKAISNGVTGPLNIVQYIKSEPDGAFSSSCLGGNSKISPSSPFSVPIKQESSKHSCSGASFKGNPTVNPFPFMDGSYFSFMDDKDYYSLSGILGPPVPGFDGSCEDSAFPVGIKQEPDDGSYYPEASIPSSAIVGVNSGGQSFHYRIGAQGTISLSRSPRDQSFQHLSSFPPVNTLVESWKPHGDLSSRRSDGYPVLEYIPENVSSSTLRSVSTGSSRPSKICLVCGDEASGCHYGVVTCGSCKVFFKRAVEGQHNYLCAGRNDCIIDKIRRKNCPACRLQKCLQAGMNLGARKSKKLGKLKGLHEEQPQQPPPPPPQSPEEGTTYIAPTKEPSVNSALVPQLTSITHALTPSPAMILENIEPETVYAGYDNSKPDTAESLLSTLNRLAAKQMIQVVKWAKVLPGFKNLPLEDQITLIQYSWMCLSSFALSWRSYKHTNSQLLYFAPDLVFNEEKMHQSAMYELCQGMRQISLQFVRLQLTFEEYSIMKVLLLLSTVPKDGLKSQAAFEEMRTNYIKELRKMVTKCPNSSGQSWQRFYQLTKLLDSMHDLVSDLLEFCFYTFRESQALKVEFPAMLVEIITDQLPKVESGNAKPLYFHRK
Test: Displacement of [3H]aldosterone from rat Mineralocorticoid receptor
Summary of the method: as §1

**Q.** For `C[C@@H]1CC2=CC(=O)CC[C@@H]2C2CC[C@@]3(C)C(C[C@@H](F)[C@]3(C)O)C21` (stereo partly drawn), which relative binding affinity (RBA) is on record?
**A.** Its relative binding affinity (RBA) is 0.37.

**Q.** For `C[C@]12CC[C@H]3[C@@H](CCC4CC(=O)CC[C@@]43C)[C@@H]1C[C@@H](F)[C@@H]2O` (stereo partly drawn), which relative binding affinity (RBA) is on record?
**A.** Its relative binding affinity (RBA) is 0.05.

**Q.** With `C[C@@H]1CC2=CC(=O)CC[C@@H]2C2CC[C@@]3(C)C(C[C@H](F)[C@]3(C)O)C21` (stereo partly drawn) as the compound, how does the relative binding affinity (RBA) read?
**A.** The relative binding affinity (RBA) was 0.08.

**Q.** Which relative binding affinity (RBA) does the source give for `C[C@@H]1CC2=CC(=O)CC[C@@H]2C2CC[C@@]3(C)C(CC[C@]3(C)O)C21` (stereo partly drawn) here?
**A.** The relative binding affinity (RBA) was 5.7.

**Q.** Which relative binding affinity (RBA) does the source give for `C[C@]12CC[C@H]3[C@@H](CCC4CC(=O)CC[C@@]43C)[C@@H]1C[C@H](F)[C@@H]2O` (stereo partly drawn) here?
**A.** The relative binding affinity (RBA) was 0.06.

**Q.** With `C[C@]12CC[C@H]3[C@@H](CCC4=CC(=O)CC[C@@]43C)[C@@H]1CC[C@@H]2O` as the compound, how does the relative binding affinity (RBA) read?
**A.** Its relative binding affinity (RBA) is 4.19.

Species: Rattus norvegicus
Test: Relative affinity for rat androgen receptor(AR) and mineralocorticoid receptor(MR)
Summary of the method: as §2

**Q.** For `C[C@@H]1CC2=CC(=O)CC[C@@H]2C2CC[C@@]3(C)C(C[C@@H](F)[C@]3(C)O)C21` (stereo partly drawn), which RBA ratio is on record?
**A.** The RBA ratio was 101.

**Q.** For `C[C@]12CC[C@H]3[C@@H](CCC4CC(=O)CC[C@@]43C)[C@@H]1C[C@@H](F)[C@@H]2O` (stereo partly drawn), which RBA ratio is on record?
**A.** The RBA ratio was 75.5.

**Q.** For `C[C@@H]1CC2=CC(=O)CC[C@@H]2C2CC[C@@]3(C)C(C[C@H](F)[C@]3(C)O)C21` (stereo partly drawn), which RBA ratio is on record?
**A.** The RBA ratio was 385.

**Q.** Which RBA ratio does the source give for `C[C@@H]1CC2=CC(=O)CC[C@@H]2C2CC[C@@]3(C)C(CC[C@]3(C)O)C21` (stereo partly drawn) here?
**A.** The RBA ratio was 20.7.

**Q.** For `C[C@]12CC[C@H]3[C@@H](CCC4CC(=O)CC[C@@]43C)[C@@H]1C[C@H](F)[C@@H]2O` (stereo partly drawn), which RBA ratio is on record?
**A.** Its RBA ratio is 689.

Target: T3, Sex hormone-binding globulin (Homo sapiens) (UniProt P04278)
T3 sequence (whole entry): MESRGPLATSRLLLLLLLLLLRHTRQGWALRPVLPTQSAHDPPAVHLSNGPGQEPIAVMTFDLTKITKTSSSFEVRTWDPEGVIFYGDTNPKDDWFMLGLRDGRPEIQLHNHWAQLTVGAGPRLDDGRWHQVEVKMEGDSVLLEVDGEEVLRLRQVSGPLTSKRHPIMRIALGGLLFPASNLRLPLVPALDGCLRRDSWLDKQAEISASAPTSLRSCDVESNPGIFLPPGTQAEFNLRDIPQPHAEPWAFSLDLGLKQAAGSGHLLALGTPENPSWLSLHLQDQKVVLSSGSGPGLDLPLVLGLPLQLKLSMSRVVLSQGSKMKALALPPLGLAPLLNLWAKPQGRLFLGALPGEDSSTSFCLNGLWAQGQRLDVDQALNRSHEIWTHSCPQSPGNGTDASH
Test: Displacement of [3H]estradiol from human Sex steroid binding protein (SBP)
Summary of the method: as §1

**Q.** For `C[C@@H]1CC2=CC(=O)CC[C@@H]2C2CC[C@@]3(C)C(C[C@@H](F)[C@]3(C)O)C21` (stereo partly drawn), which relative binding affinity (RBA) is on record?
**A.** The relative binding affinity (RBA) was 3.1.

**Q.** For `C[C@]12CC[C@H]3[C@@H](CCC4CC(=O)CC[C@@]43C)[C@@H]1C[C@@H](F)[C@@H]2O` (stereo partly drawn), which relative binding affinity (RBA) is on record?
**A.** The relative binding affinity (RBA) was 228.

**Q.** Which relative binding affinity (RBA) does the source give for `C[C@@H]1CC2=CC(=O)CC[C@@H]2C2CC[C@@]3(C)C(C[C@H](F)[C@]3(C)O)C21` (stereo partly drawn) here?
**A.** The relative binding affinity (RBA) was 1.3.

**Q.** For `C[C@@H]1CC2=CC(=O)CC[C@@H]2C2CC[C@@]3(C)C(CC[C@]3(C)O)C21` (stereo partly drawn), which relative binding affinity (RBA) is on record?
**A.** Its relative binding affinity (RBA) is 19.

**Q.** Which relative binding affinity (RBA) does the source give for `C[C@]12CC[C@H]3[C@@H](CCC4CC(=O)CC[C@@]43C)[C@@H]1C[C@H](F)[C@@H]2O` (stereo partly drawn) here?
**A.** The relative binding affinity (RBA) was 385.

**Q.** For `C[C@]12CC[C@H]3[C@@H](CCC4=CC(=O)CC[C@@]43C)[C@@H]1CC[C@@H]2O`, which relative binding affinity (RBA) is on record?
**A.** The relative binding affinity (RBA) was 417.

Tested on: not listed separately
Test: Relative affinity for rat androgen receptor(AR) and human Sex steroid binding protein (SBP)
Summary of the method: as §2

**Q.** For `C[C@@H]1CC2=CC(=O)CC[C@@H]2C2CC[C@@]3(C)C(C[C@@H](F)[C@]3(C)O)C21` (stereo partly drawn), which RBA ratio is on record?
**A.** The RBA ratio was 12.

**Q.** With `C[C@]12CC[C@H]3[C@@H](CCC4CC(=O)CC[C@@]43C)[C@@H]1C[C@@H](F)[C@@H]2O` (stereo partly drawn) as the compound, how does the RBA ratio read?
**A.** Its RBA ratio is 0.02.

**Q.** For `C[C@@H]1CC2=CC(=O)CC[C@@H]2C2CC[C@@]3(C)C(C[C@H](F)[C@]3(C)O)C21` (stereo partly drawn), which RBA ratio is on record?
**A.** The RBA ratio was 23.7.

**Q.** Which RBA ratio does the source give for `C[C@@H]1CC2=CC(=O)CC[C@@H]2C2CC[C@@]3(C)C(CC[C@]3(C)O)C21` (stereo partly drawn) here?
**A.** Its RBA ratio is 6.2.

**Q.** For `C[C@]12CC[C@H]3[C@@H](CCC4CC(=O)CC[C@@]43C)[C@@H]1C[C@H](F)[C@@H]2O` (stereo partly drawn), which RBA ratio is on record?
**A.** The RBA ratio was 0.16.
